Laboratory results reported in ChEMBL document CHEMBL4325889, “Natural products hybrids: 3,5,4'-Trimethoxystilbene-5,6,7-trimethoxyflavone chimeric analogs as potential cytotoxic agents against diverse human cancer cells” (Eur J Med Chem, 2019).

What was measured:
Assay type in all cases: functional
HL-60(TB) = experiment: Growth inhibition of human HL-60(TB) cells at 10 uM after 48 hrs by SRB assay relative to control; settings: HL-60, 48 h, read-out: GI
Summary of the method: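 Run at NCI under its standard single-dose protocol against a leukemia cell panel. Cells were exposed to 10 µM; growth was read by sulforhodamine B staining of cellular protein and expressed as % growth inhibition versus untreated control. Values above 100% mean the cell population fell below the starting count (cytocidal). Each value is the average of duplicates.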

K562 = experiment: Growth inhibition of human K562 cells at 10 uM after 48 hrs by SRB assay relative to control; settings: K562, 48 h, read-out: GI
Summary of the method: (§1)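 Screened at the National Cancer Institute by the standard NCI protocol using the sulforhodamine B assay, which measures cellular protein. Single dose of 10 µM. Result is percent growth inhibition; values above 100% mean cell number fell below the initial population. Values are the average of duplicates.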

MOLT-4 = experiment: Growth inhibition of human MOLT4 cells at 10 uM after 48 hrs by SRB assay relative to control; settings: MOLT-4, 48 h, read-out: GI; summary of the method: as §1
SR = experiment: Growth inhibition of human SR cells at 10 uM after 48 hrs by SRB assay relative to control; settings: read-out: GI
Summary of the method: (§2)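 NCI screen against its human cancer cell line panel by the standard NCI protocol, SRB protein stain. Single dose of 10 μM. Percent growth inhibition versus control; values above 100% mean the cell population fell below the starting number. Each value is the mean of duplicates.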

A549 = experiment: Growth inhibition of human A549 cells at 10 uM after 48 hrs by SRB assay relative to control; settings: A549, 48 h, read-out: GI; summary of the method: as §1
HOP-62 = experiment: Growth inhibition of human HOP62 cells at 10 uM after 48 hrs by SRB assay relative to control; settings: HOP-62, 48 h, read-out: GI; summary of the method: as §1
HOP-92 = experiment: Growth inhibition of human HOP92 cells at 10 uM after 48 hrs by SRB assay relative to control; settings: HOP-92, 48 h, read-out: GI; summary of the method: as §1
NCI-H522 = experiment: Growth inhibition of human NCI-H522 cells at 10 uM after 48 hrs by SRB assay relative to control; settings: NCI-H522, 48 h, read-out: GI; summary of the method: as §1
COLO 205 = experiment: Growth inhibition of human COLO205 cells at 10 uM after 48 hrs by SRB assay relative to control; settings: COLO 205, 48 h, read-out: GI; summary of the method: as §1
HCC 2998 = experiment: Growth inhibition of human HCC2998 cells at 10 uM after 48 hrs by SRB assay relative to control; settings: HCC 2998, 48 h, read-out: GI; summary of the method: as §1
HCT-116 = experiment: Growth inhibition of human HCT116 cells at 10 uM after 48 hrs by SRB assay relative to control; settings: HCT-116, 48 h, read-out: GI; summary of the method: as §1
HT-29 = experiment: Growth inhibition of human HT-29 cells at 10 uM after 48 hrs by SRB assay relative to control; settings: HT-29, 48 h, read-out: GI; summary of the method: as §1
SW-620 = experiment: Growth inhibition of human SW620 cells at 10 uM after 48 hrs by SRB assay relative to control; settings: SW-620, 48 h, read-out: GI; summary of the method: as §2
SF-539 = experiment: Growth inhibition of human SF539 cells at 10 uM after 48 hrs by SRB assay relative to control; settings: SF-539, 48 h, read-out: GI; summary of the method: as §1
SNB-19 = experiment: Growth inhibition of human SNB19 cells at 10 uM after 48 hrs by SRB assay relative to control; settings: SNB-19, 48 h, read-out: GI; summary of the method: as §2
SNB-75 = experiment: Growth inhibition of human SNB75 cells at 10 uM after 48 hrs by SRB assay relative to control; settings: SNB-75, 48 h, read-out: GI; summary of the method: as §2
U-251 = experiment: Growth inhibition of human U251 cells at 10 uM after 48 hrs by SRB assay relative to control; settings: U-251, 48 h, read-out: GI; summary of the method: as §2
Malme-3M = experiment: Growth inhibition of human MALME-3M cells at 10 uM after 48 hrs by SRB assay relative to control; settings: read-out: GI; summary of the method: as §1
MDA-MB-435 = experiment: Growth inhibition of human MDA-MB-435 cells at 10 uM after 48 hrs by SRB assay relative to control; settings: MDA-MB-435, 48 h, read-out: GI; summary of the method: as §1
SK-MEL-2 = experiment: Growth inhibition of human SK-MEL-2 cells at 10 uM after 48 hrs by SRB assay relative to control; settings: SK-MEL-2, 48 h, read-out: GI; summary of the method: as §1
SK-MEL-5 = experiment: Growth inhibition of human SK-MEL-5 cells at 10 uM after 48 hrs by SRB assay relative to control; settings: SK-MEL-5, 48 h, read-out: GI; summary of the method: as §1
UACC-62 = experiment: Growth inhibition of human UACC62 cells at 10 uM after 48 hrs by SRB assay relative to control; settings: UACC-62, 48 h, read-out: GI; summary of the method: as §2
OVCAR-3 = experiment: Growth inhibition of human OVCAR3 cells at 10 uM after 48 hrs by SRB assay relative to control; settings: OVCAR-3, 48 h, read-out: GI; summary of the method: as §1
OVCAR-4 = experiment: Growth inhibition of human OVCAR4 cells at 10 uM after 48 hrs by SRB assay relative to control; settings: OVCAR-4, 48 h, read-out: GI; summary of the method: as §1
NCI/ADR-RES = experiment: Growth inhibition of human NCI/ADR-RES cells at 10 uM after 48 hrs by SRB assay relative to control; settings: read-out: GI; summary of the method: as §1
786-0 = experiment: Growth inhibition of human 786-0 cells at 10 uM after 48 hrs by SRB assay relative to control; settings: 786-0, 48 h, read-out: GI; summary of the method: as §1
SN12C = experiment: Growth inhibition of human SN12C cells at 10 uM after 48 hrs by SRB assay relative to control; settings: read-out: GI; summary of the method: as §1
TK-10 = experiment: Growth inhibition of human TK10 cells at 10 uM after 48 hrs by SRB assay relative to control; settings: TK-10, 48 h, read-out: GI; summary of the method: as §2
UO-31 = experiment: Growth inhibition of human UO31 cells at 10 uM after 48 hrs by SRB assay relative to control; settings: UO-31, 48 h, read-out: GI; summary of the method: as §2
PC-3 = experiment: Growth inhibition of human PC3 cells at 10 uM after 48 hrs by SRB assay relative to control; settings: PC-3, 48 h, read-out: GI; summary of the method: as §1
Hs-578T = experiment: Growth inhibition of human Hs 578T cells at 10 uM after 48 hrs by SRB assay relative to control; settings: read-out: GI; summary of the method: as §1
BT-549 = experiment: Growth inhibition of human BT549 cells at 10 uM after 48 hrs by SRB assay relative to control; settings: BT-549, 48 h, read-out: GI; summary of the method: as §1
MDA-MB-468 = experiment: Growth inhibition of human MDA-MB-468 cells at 10 uM after 48 hrs by SRB assay relative to control; settings: MDA-MB-468, 48 h, read-out: GI; summary of the method: as §1

COc1ccc(NC(=O)c2cccc(-c3cc(=O)c4c(O)c(OC)c(OC)cc4o3)c2)cc1
inhibition of growth at 10 µM (HL-60(TB)): -29.7% | inhibition of growth at 10 µM (K562): 8.23% | inhibition of growth at 10 µM (MOLT-4): -2.73% | inhibition of growth at 10 µM (SR): 19.2% | inhibition of growth at 10 µM (A549): 18.7% | inhibition of growth at 10 µM (HOP-62): 27.8% | inhibition of growth at 10 µM (HOP-92): 76.4% | inhibition of growth at 10 µM (NCI-H522): 20.6% | inhibition of growth at 10 µM (COLO 205): 2.39% | inhibition of growth at 10 µM (HCC 2998): -1.16% | inhibition of growth at 10 µM (HCT-116): 29.5% | inhibition of growth at 10 µM (HT-29): 12.3% | inhibition of growth at 10 µM (SW-620): -1.58% | inhibition of growth at 10 µM (SF-539): 43.9% | inhibition of growth at 10 µM (SNB-19): 38.4% | inhibition of growth at 10 µM (SNB-75): 105% | inhibition of growth at 10 µM (U-251): 26.8% | inhibition of growth at 10 µM (Malme-3M): 19.4% | inhibition of growth at 10 µM (MDA-MB-435): -5.05% | inhibition of growth at 10 µM (SK-MEL-2): 16.6% | inhibition of growth at 10 µM (SK-MEL-5): 8.61% | inhibition of growth at 10 µM (UACC-62): 18.9% | inhibition of growth at 10 µM (OVCAR-3): 49.4% | inhibition of growth at 10 µM (OVCAR-4): 2.54% | inhibition of growth at 10 µM (NCI/ADR-RES): 14.7% | inhibition of growth at 10 µM (786-0): 57% | inhibition of growth at 10 µM (SN12C): 15.7% | inhibition of growth at 10 µM (TK-10): -5.09% | inhibition of growth at 10 µM (UO-31): 6.6% | inhibition of growth at 10 µM (PC-3): 13.8% | inhibition of growth at 10 µM (Hs-578T): 43.9% | inhibition of growth at 10 µM (BT-549): 69% | inhibition of growth at 10 µM (MDA-MB-468): 15.7%

COc1cc(NC(=O)c2cccc(-c3cc(=O)c4c(OC)c(OC)c(OC)cc4o3)c2)cc(OC)c1OC
inhibition of growth at 10 µM (HL-60(TB)): 64% | inhibition of growth at 10 µM (K562): 72.4% | inhibition of growth at 10 µM (MOLT-4): 89.6% | inhibition of growth at 10 µM (SR): 70.2% | inhibition of growth at 10 µM (A549): 56.5% | inhibition of growth at 10 µM (HOP-62): 62.5% | inhibition of growth at 10 µM (HOP-92): 75.3% | inhibition of growth at 10 µM (NCI-H522): 65.3% | inhibition of growth at 10 µM (COLO 205): 55.7% | inhibition of growth at 10 µM (HCC 2998): 25.9% | inhibition of growth at 10 µM (HCT-116): 51.4% | inhibition of growth at 10 µM (HT-29): 69% | inhibition of growth at 10 µM (SW-620): 33% | inhibition of growth at 10 µM (SF-539): 47.4% | inhibition of growth at 10 µM (SNB-19): 43.7% | inhibition of growth at 10 µM (SNB-75): 25.3% | inhibition of growth at 10 µM (U-251): 55.1% | inhibition of growth at 10 µM (Malme-3M): 43.6% | inhibition of growth at 10 µM (MDA-MB-435): 93.6% | inhibition of growth at 10 µM (SK-MEL-2): 58.3% | inhibition of growth at 10 µM (SK-MEL-5): 91.7% | inhibition of growth at 10 µM (UACC-62): 49.5% | inhibition of growth at 10 µM (OVCAR-3): 59.2% | inhibition of growth at 10 µM (OVCAR-4): 25.1% | inhibition of growth at 10 µM (NCI/ADR-RES): 48.9% | inhibition of growth at 10 µM (786-0): 68.2% | inhibition of growth at 10 µM (SN12C): 54.1% | inhibition of growth at 10 µM (TK-10): 30.6% | inhibition of growth at 10 µM (UO-31): 79.1% | inhibition of growth at 10 µM (PC-3): 47.6% | inhibition of growth at 10 µM (Hs-578T): 90.8% | inhibition of growth at 10 µM (BT-549): 73% | inhibition of growth at 10 µM (MDA-MB-468): 52.6%
